Test results reported in ChEMBL document CHEMBL1140717, “Acridine-based agents with topoisomerase II activity inhibit pancreatic cancer cell proliferation and induce apoptosis” (J Med Chem, 2008).

Key:
BXPC-3 [1] = assay: Cell cycle arrest in human BXPC3 cells assessed as accumulation at G1 phase at 15 uM after 36 hrs; format: functional
Outline: (§1)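 Cells grown in DMEM with 10% fetal calf serum and L-glutamine, then exposed to diluent or compound at 15 µM final for 36 h. Fixed in 50% ethanol, rehydrated, RNase-treated and stained with 50 µg/mL propidium iodide in 0.1% sodium citrate. Flow cytometry (≥20 000 events per sample) gave the percentage of cells in G1, S and G2/M.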

MIA PaCa-2 [2] = assay: Induction of apoptosis in human MiaPaCa2 cells at 50 uM after 48 hrs; format: functional
MIA PaCa-2 [3] = assay: Cell cycle arrest in human MiaPaCa2 cells assessed as accumulation at G2/M phase at 15 uM after 36 hrs; format: functional; outline: as §1
[4] = Growth inhibition of human SU86.86 cells after 72 hrs by MTT assay; format: functional, cell-based; settings: SU.86.86, 72 h
Outline: (§2)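 Cells maintained in DMEM with 10% fetal calf serum plus L-glutamine, then exposed over 72 h to a range of compound concentrations. Viability read by MTT; percent growth inhibition determined and IC50 estimated from the MTT data.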

[5] = Cell cycle arrest in human SU86.86 cells assessed as accumulation at S phase at 15 uM after 36 hrs; format: functional, cell-based; settings: SU.86.86; outline: as §1
MIA PaCa-2 [6] = assay: Cell cycle arrest in human MiaPaCa2 cells assessed as accumulation at S phase at 15 uM after 36 hrs; format: functional; outline: as §1
BXPC-3 [7] = assay: Induction of apoptosis in human BXPC3 cells 50 uM after 48 hrs; format: functional
Outline: (§3)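 BXPC-3 cells exposed to diluent or compound for 48 h, then collected and nuclei stained with Hoechst. Three hundred nuclei per field scored as apoptotic when the nucleus was fragmented into multiple discrete fragments; result expressed as percentage of cells in apoptosis.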

MIA PaCa-2 [8] = assay: Growth inhibition of human MiaPaCa2 cells after 72 hrs by MTT assay; format: functional, cell-based; settings: MIA PaCa-2, 72 h; outline: as §2
[9] = Cell cycle arrest in human SU86.86 cells assessed as accumulation at G2/M phase at 15 uM after 36 hrs; format: functional, cell-based; settings: SU.86.86; outline: as §1
BXPC-3 [10] = assay: Cell cycle arrest in human BXPC3 cells assessed as accumulation at S phase at 15 uM after 36 hrs; format: functional; outline: as §1
BXPC-3 [11] = assay: Cell cycle arrest in human BXPC3 cells assessed as accumulation at G2/M phase at 15 uM after 36 hrs; format: functional; outline: as §1
SU.86.86 [12] = assay: Induction of apoptosis in human SU86.86 cells 50 uM after 48 hrs; format: functional
MIA PaCa-2 [13] = assay: Cell cycle arrest in human MiaPaCa2 cells assessed as accumulation at G1 phase at 15 uM after 36 hrs; format: functional; outline: as §1
[14] = Cell cycle arrest in human SU86.86 cells assessed as accumulation at G1 phase at 15 uM after 36 hrs; format: functional, cell-based; settings: SU.86.86; outline: as §1
BXPC-3 [15] = assay: Induction of apoptosis in human BXPC3 cells at 15 uM after 48 hrs; format: functional; outline: as §3
MIA PaCa-2 [16] = assay: Induction of apoptosis in human MiaPaCa2 cells at 15 uM after 48 hrs; format: functional
BXPC-3 [17] = assay: Growth inhibition of human BXPC3 cells after 72 hrs by MTT assay; format: functional, cell-based; settings: BXPC-3, 72 h; outline: as §2
SU.86.86 [18] = assay: Induction of apoptosis in human SU86.86 cells at 15 uM after 48 hrs; format: functional
SU.86.86 [19] = assay: Induction of apoptosis in human SU86.86 cells at 25 uM after 48 hrs; format: functional
MIA PaCa-2 [20] = assay: Induction of apoptosis in human MiaPaCa2 cells at 25 uM after 48 hrs; format: functional
BXPC-3 [21] = assay: Induction of apoptosis in human BXPC3 cells at 25 uM after 48 hrs; format: functional; outline: as §3

Row | SMILES | Activity (BXPC-3 [1]) [%] | Activity (MIA PaCa-2 [3]) [%] | IC50 [4] [µM] | Activity [5] [%] | Activity (MIA PaCa-2 [6]) [%] | IC50 (MIA PaCa-2 [8]) [µM] | Activity [9] [%] | Activity (BXPC-3 [10]) [%] | Activity (BXPC-3 [11]) [%] | Activity (MIA PaCa-2 [13]) [%] | Activity [14] [%] | Activity (BXPC-3 [15]) [%] | Activity (MIA PaCa-2 [16]) [%] | IC50 (BXPC-3 [17]) [µM] | Activity (SU.86.86 [18]) [%] | further results
1 | CN1CCN(C(=O)c2cccc3c(NCCc4c[nH]c5ccccc45)c4ccccc4nc23)CC1 | 83 | 21 | 10 | 27 | 47 | 4 | 17 | 10 | 7 | 32 | 56 |  |  |  |  | Activity (MIA PaCa-2 [2]): 29%; Activity (BXPC-3 [7]): 32%; Activity (SU.86.86 [12]): 23%
2 | CCN(CC)C(=O)c1ccc2c(NCCc3c[nH]c4ccccc34)c3ccccc3nc2c1 | 76 | 18 | 10 |  | 50 | 11 | 16 | 20 | 4 | 32 | 60 | 40 | 42 | 14 | 17 | 
3 | CN1CCN(C(=O)c2ccc3c(NCCc4c[nH]c5ccccc45)c4ccccc4nc3c2)CC1 | 81 | 20 | 8 | 26 | 51 | 6 | 24 | 12 | 7 | 29 | 50 | 44 | 20 | 12 | 34 | 
4 | CN1CCN(C(=O)c2ccc3c(NC4CCN(Cc5ccccc5)CC4)c4ccccc4nc3c2)CC1 | 77 | 20 | 6 | 29 | 52 | 1 | 18 | 16 | 7 | 28 | 53 |  |  | 7 |  | Activity (SU.86.86 [19]): 30%; Activity (MIA PaCa-2 [20]): 36%; Activity (BXPC-3 [21]): 52%
